In ChEMBL document CHEMBL1212820, “Novel hinge binder improves activity and pharmacokinetic properties of BRAF inhibitors” (J Med Chem, 2010):

Assays:
[1] = biological target: T1, Serine/threonine-protein kinase B-raf (Homo sapiens, UniProt P15056, V600E); test: Inhibition of B-Raf V600E mutant
Procedure, shortened: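 Enzymatic IC50 determined in vitro against purified V600E BRAF.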

[2] = biological target: T1, Serine/threonine-protein kinase B-raf; test: Inhibition of BRAF V600E mutant-mediated ERK phosphorylation in human WM266.4 cells; type: cell-based
Procedure, shortened: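 Cellular IC50 for inhibition of phosphoERK formation.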

[3] = Growth inhibition of human WM266.4 cells expressing BRAF V600E mutant after 5 days by SRB assay; type: functional; details: WM 266-4, 120 h
Procedure, shortened: (§1)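 Antiproliferative SRB assay in WM266.4 (BRAF mutant), WM1361 (NRAS mutant) and D24 (BRAF/NRAS wild-type) melanoma cells, with GI50 derived from the assay.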

[4] = Cmax in BALB/cAnNCrl mouse at 10 mg/kg, po; details: in vivo
[5] = Tmax in BALB/cAnNCrl mouse at 10 mg/kg, po; details: in vivo
[6] = Half life in BALB/cAnNCrl mouse at 10 mg/kg, po; details: in vivo
[7] = Oral bioavailability in BALB/cAnNCrl mouse at 10 mg/kg; details: in vivo
[8] = Ratio of Cmax in BALB/cAnNCrl mouse to GI50 for human WM266.4 cells
[9] = Selectivity index, ratio of GI50 for human WM1361 cells to GI50 for human WM266.4 cells; type: functional
Procedure, shortened: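 GI50 values from the SRB proliferation assay, expressed relative to the GI50 in WM266.4 (BRAF mutant) cells.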

[10] = Growth inhibition of human WM1361 cells expressing NRAS mutant after 5 days by SRB assay; type: functional; details: WM1361, 120 h; procedure, shortened: as §1
[11] = Growth inhibition of D24 after 5 days by SRB assay; type: functional; procedure, shortened: as §1
[12] = Selectivity index, ratio of GI50 for human WM1361 cells to GI50 for human WM266.4

T1 sequence (P15056 2-766 V600E limits assumed): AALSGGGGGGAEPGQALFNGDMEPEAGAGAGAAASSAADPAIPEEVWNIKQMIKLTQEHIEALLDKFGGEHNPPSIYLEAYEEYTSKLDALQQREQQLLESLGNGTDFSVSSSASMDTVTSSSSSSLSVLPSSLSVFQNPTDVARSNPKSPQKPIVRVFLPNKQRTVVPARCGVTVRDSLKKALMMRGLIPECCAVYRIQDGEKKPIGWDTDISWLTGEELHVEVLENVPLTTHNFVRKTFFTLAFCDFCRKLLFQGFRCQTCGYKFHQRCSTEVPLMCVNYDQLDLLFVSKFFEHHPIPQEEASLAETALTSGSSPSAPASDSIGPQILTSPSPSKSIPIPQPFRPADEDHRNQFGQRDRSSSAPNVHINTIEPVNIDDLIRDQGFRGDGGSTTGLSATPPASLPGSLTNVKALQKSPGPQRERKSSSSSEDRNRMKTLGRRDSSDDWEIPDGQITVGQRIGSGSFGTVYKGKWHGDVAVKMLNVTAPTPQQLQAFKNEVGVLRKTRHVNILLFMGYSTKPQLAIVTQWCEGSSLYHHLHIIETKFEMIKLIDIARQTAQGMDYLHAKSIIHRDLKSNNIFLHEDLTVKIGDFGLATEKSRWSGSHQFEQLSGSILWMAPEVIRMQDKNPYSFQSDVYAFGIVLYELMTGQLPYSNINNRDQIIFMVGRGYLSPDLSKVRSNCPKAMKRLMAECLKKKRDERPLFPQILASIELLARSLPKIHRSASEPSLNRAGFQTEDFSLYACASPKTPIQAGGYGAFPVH

Compound | IC50 [1] | IC50 [2] | GI50 [3] | Cmax [4] | Tmax [5] | half-life [6] | bioavailability [7] | Ratio [8] | RatioGI50 [9] | GI50 [10] | GI50 [11] | RatioGI50 [12]
CC(C)(C)c1cc(NC(=O)Nc2cccc(Oc3ccnc4[nH]c(=O)cnc34)c2)n(-c2ccccc2)n1 | 58 nM | 280 nM | 170 nM | 29.5 µM | 0.5 h | 1.4 h | 6% | 170 |  |  |  | 
CSc1cc(Oc2ccnc3[nH]c(=O)cnc23)ccc1NC(=O)Nc1cc(C(C)(C)C)nn1-c1ccc(C)cc1 | 19 nM | 5 nM | 1 nM | 101 µM | 3 h | 7.9 h | 71% | 101200 |  |  |  | 
Cc1ccc(-n2nc(C(C)(C)C)cc2NC(=O)Nc2cccc(Oc3ccnc4[nH]c(=O)cnc34)c2)cc1 | 87 nM | 274 nM | 190 nM | 27 µM | 0.5 h | 4 h | 27% | 142 | 60 | 12000 nM | 26000 nM | 130
Cc1ccc(-n2nc(C(C)(C)C)cc2NC(=O)Nc2ccc(Oc3ccnc4[nH]c(=O)cnc34)cc2F)cc1 |  | 24 nM | 15 nM | 33.6 µM | 3 h | 5.9 h | 24% | 2240 |  |  |  | 
Cc1nc2c(Oc3ccc(NC(=O)Nc4cc(C(F)(F)F)ccc4F)c4ccccc34)ccnc2[nH]c1=O | 4 nM | 62 nM | 36 nM | 0.316 µM | 3 h |  | 4% |  |  |  |  | 
Cc1ccc(-n2nc(C(C)(C)C)cc2NC(=O)Nc2ccc(Oc3ccnc4[nH]c(=O)cnc34)cc2)cc1 |  | 96 nM | 62 nM | 31.9 µM | 0.5 h | 6.3 h | 17% | 510 |  |  |  | 
CC(C)(C)c1cc(NC(=O)Nc2ccc(Oc3ccnc4[nH]c(=O)cnc34)c3ccccc23)n(-c2ccccc2)n1 | 77 nM | 8 nM | 105 nM | 14.2 µM | 0.25 h | 1.7 h | 7% | 130 |  |  |  | 
Cc1ccc(-n2nc(C(C)(C)C)cc2NC(=O)Nc2ccc(Oc3ccnc4[nH]c(S)nc34)cc2F)cc1 | 310 nM | 55 nM | 154 nM | 11.7 µM | 3 h | 3.3 h | 13% | 76 |  |  |  | 
Cc1ccc(-n2nc(C(C)(C)C)cc2NC(=O)Nc2ccc(Oc3ccnc4[nH]c(=O)c(=O)[nH]c34)cc2F)cc1 | 90 nM | 75 nM | 79 nM | 5.54 µM | 3 h | 5.4 h | 1% | 70 |  |  |  | 
CN(C)c1cnc2c(Oc3ccc(NC(=O)Nc4cc(C(F)(F)F)ccc4F)c(F)c3)ccnc2n1 | 220 nM | 20000 nM | 55000 nM |  |  |  |  |  |  |  |  | 
CC(C)(C)c1cccc(C(=O)Nc2cccc(Oc3ccnc4[nH]c(=O)cnc34)c2)c1 | 7 nM | 850 nM | 1700 nM |  |  |  |  |  |  |  |  | 
Cc1ccc(-n2nc(C(C)(C)C)cc2NC(=O)Nc2ccc(Oc3ccnc4[nH]nnc34)cc2F)cc1 | 1370 nM | 3100 nM | 1980 nM |  |  |  |  |  |  |  |  | 
Cc1nc2c(Oc3ccc(NC(=O)Nc4cc(C(F)(F)F)ccc4F)c(F)c3)ccnc2[nH]c1=O | 3 nM | 590 nM | 850 nM |  |  |  |  |  |  |  |  | 
CN1CCN(c2cnc3c(Oc4ccc(NC(=O)Nc5cc(C(C)(C)C)nn5-c5ccccc5)c(F)c4)ccnc3n2)CC1 | 4100 nM | 750 nM | 417 nM |  |  |  |  |  |  |  |  | 
CN(C)c1nc2c(Oc3ccc(NC(=O)Nc4cc(C(F)(F)F)ccc4F)c(F)c3)ccnc2[nH]1 | 25 nM | 6000 nM | 116 nM |  |  |  |  |  |  |  |  | 
Cc1ccc(-n2nc(C(C)(C)C)cc2NC(=O)Nc2ccc(Oc3ccnc4[nH]c(=O)c(C)nc34)c3ccccc23)cc1 | 99 nM | 5 nM | 75 nM |  |  |  |  |  |  |  |  | 
O=C(Nc1ccc(Oc2ccnc3nc(N4CCOCC4)cnc23)cc1F)Nc1cc(C(F)(F)F)ccc1F | 97 nM | 3800 nM | 1120 nM |  |  |  |  |  |  |  |  | 
Cn1nc(C(C)(C)C)cc1NC(=O)Nc1ccc(Oc2ccnc3[nH]c(=O)cnc23)cc1F | 17 nM | 620 nM | 760 nM |  |  |  |  |  |  |  |  | 
Cc1nc2nccc(Oc3ccc(NC(=O)Nc4cc(C(F)(F)F)ccc4F)c(F)c3)c2[nH]c1=O | 258 nM | 20000 nM | 2700 nM |  |  |  |  |  |  |  |  | 
CSc1cc(Oc2ccnc3[nH]c(=O)c(C)nc23)ccc1NC(=O)Nc1cc(C(C)(C)C)nn1-c1ccc(C)cc1 | 24 nM | 6 nM | 3 nM |  |  |  |  |  |  |  |  | 
Cc1ccc(-n2nc(C(C)(C)C)cc2NC(=O)Nc2cccc(Oc3ccnc4[nH]c(=O)c(C)nc34)c2)cc1 | 132 nM | 69 nM | 69 nM |  |  |  |  |  |  |  |  | 
CNc1cnc2c(Oc3ccc(NC(=O)Nc4cc(C(F)(F)F)ccc4F)c(F)c3)ccnc2n1 | 107 nM | 45000 nM | 48000 nM |  |  |  |  |  |  |  |  | 
CN(C)c1nc2c(Oc3ccc(NC(=O)Nc4cc(C(C)(C)C)nn4-c4ccccc4)c(F)c3)ccnc2[nH]1 | 1670 nM | 1700 nM | 574 nM |  |  |  |  |  |  |  |  | 
CSc1cc(Oc2ccnc3[nH]c(=O)c(C)nc23)ccc1NC(=O)Nc1cc(C(F)(F)F)ccc1F | 2 nM | 97 nM | 225 nM |  |  |  |  |  |  |  |  | 
O=C(Nc1cccc(Oc2ccnc3ncc(=O)[nH]c23)c1)Nc1cc(C(F)(F)F)ccc1F | 105 nM | > 100000 nM | 6100 nM |  |  |  |  |  |  |  |  | 
Nc1nc2c(Oc3ccc(NC(=O)Nc4cc(C(F)(F)F)ccc4F)c(F)c3)ccnc2[nH]c1=O | 30 nM | 1550 nM | 1550 nM |  |  |  |  |  |  |  |  | 
O=C(Nc1ccc(Oc2ccnc3[nH]c(=O)cnc23)cc1)Nc1ccc(Cl)c(C(F)(F)F)c1 | 11 nM | 4890 nM | 9100 nM |  |  |  |  |  |  |  |  | 
